ChEMBL document CHEMBL3272092, “Synthesis and antihypertensive activity of 5-thio-2-pyridinecarboxylic acid derivatives” (J Med Chem, 1978)

Columns and labels:
[1] = system: Rattus norvegicus; test: Antihypertensive activity in spontaneous hypertensive rat model assessed as decrease in blood pressure at 100 mg/kg, po administered for 2 to 4 days measured on day 2 to day 4; format: functional
Procedure, shortened: (§1)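 SHR, 4–6 per drug, were dosed daily by gavage for 2 or 4 consecutive days in 3% cornstarch, 5% PEG-400 and 1 drop Tween 80 per mL. After 1 h acclimation, systolic pressure was read by tail-cuff (inflated to 250 mmHg, then lowered; pulse reemergence), at least three readings, at 1, 2, 3 and 24 h post-dose. The peak fall is scored: +, <20 mm up to >80 mm.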

[2] = system: Rattus norvegicus; test: Toxicity in spontaneous hypertensive rat model at 100 mg/kg, po administered for 2 to 4 days; format: organism-based; design: dose 100 mg/kg, route oral; details: in vivo
[3] = system: Rattus norvegicus; test: Antihypertensive activity in spontaneous hypertensive rat model assessed as decrease in blood pressure at 30 mg/kg, po administered for 2 to 4 days measured on day 2 to day 4; format: functional
[4] = system: Canis familiaris; test: Antihypertensive activity in unanesthetized renal hypertensive Mongrel dog model assessed as change in mean blood pressure at 100 mg/kg, po qd measured on day 1; format: functional, Canis lupus familiaris
Procedure, shortened: (§2)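 Unanesthetized renal hypertensive dogs. Arterial pressure was recorded via a hypodermic needle and polyethylene tubing to a pressure transducer. Drug was given orally once daily as solid in a gelatin capsule. Pressure was determined 1.5, 3, 6 and 24 h after each dose, and the maximum change over each daily monitored session is reported.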

[5] = system: Squirrel monkey; test: Toxicity in normotensive squirrel monkey model assessed as change in heart rate at 100 mg/kg, po qd measured on day 3; format: organism-based, Saimiri sciureus; design: dose 100 mg/kg, route oral; details: in vivo
Procedure, shortened: (§3)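 Heart rate in restrained, tail-warmed squirrel monkeys was counted manually from the tail-cuff pressure record. Daily gavage used a suspension in 3% cornstarch, 5% PEG-400 and 1 drop Tween 80 per 10 mL. Monitoring was at 1.5, 3, 5 and 24 h after each dose, and the peak change per administration is reported. Paired t test.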

[6] = system: Squirrel monkey; test: Toxicity in normotensive squirrel monkey model assessed as change in heart rate at 100 mg/kg, po qd measured on day 1; format: organism-based, Saimiri sciureus; design: dose 100 mg/kg, route oral; details: in vivo; procedure, shortened: as §3
[7] = system: Canis familiaris; test: Toxicity in unanesthetized renal hypertensive Mongrel dog model assessed as emesis at 100 mg/kg, po qd measured on day 1 to 4; format: organism-based, Canis lupus familiaris; design: dose 100 mg/kg, route oral; details: in vivo
[8] = system: Canis familiaris; test: Toxicity in unanesthetized renal hypertensive Mongrel dog model assessed as change in heart rate at 100 mg/kg, po qd measured on day 1; format: organism-based, Canis lupus familiaris; design: dose 100 mg/kg, route oral; details: in vivo
Procedure, shortened: (§4)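 Heart rate in unanesthetized renal hypertensive dogs was counted manually from the transducer-recorded arterial pressure trace. Oral dosing was once daily as solid in a gelatin capsule. Readings were at 1.5, 3, 6 and 24 h post-dose, and the maximum change per daily session is reported.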

[9] = system: Squirrel monkey; test: Antihypertensive activity in normotensive squirrel monkey model assessed as decrease in systolic blood pressure at 100 mg/kg, po qd measured on day 2 by sphygmomanometry; format: functional, Saimiri sciureus, Artery
Procedure, shortened: (§5)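 Restrained squirrel monkeys of either sex with tails warmed by infrared lamp. Systolic pressure was measured indirectly with a tail-base occlusion cuff and pulse transducer. Doses were given daily by gavage as a suspension in 3% cornstarch, 5% PEG-400 and 1 drop Tween 80 per 10 mL. Readings were taken 1.5, 3, 5 and 24 h post-dose. Values are the peak change after each dose, analysed by paired t test.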

[10] = system: Squirrel monkey; test: Antihypertensive activity in normotensive squirrel monkey model assessed as decrease in systolic blood pressure at 100 mg/kg, po qd measured on day 4 by sphygmomanometry; format: functional, Saimiri sciureus, Artery; procedure, shortened: as §5
[11] = system: Squirrel monkey; test: Toxicity in normotensive squirrel monkey model assessed as change in heart rate at 100 mg/kg, po qd measured on day 4; format: organism-based, Saimiri sciureus; design: dose 100 mg/kg, route oral; details: in vivo; procedure, shortened: as §3
[12] = system: Squirrel monkey; test: Antihypertensive activity in normotensive squirrel monkey model assessed as decrease in systolic blood pressure at 100 mg/kg, po qd measured on day 3 by sphygmomanometry; format: functional, Saimiri sciureus, Artery; procedure, shortened: as §5
[13] = system: Rattus norvegicus; test: Antihypertensive activity in spontaneous hypertensive rat model assessed as decrease in blood pressure at 200 mg/kg, po administered for 2 to 4 days measured on day 2 to day 4; format: functional; procedure, shortened: as §1
[14] = system: Rattus norvegicus; test: Toxicity in spontaneous hypertensive rat model assessed as bradycardia at 100 to 200 mg/kg, po administered for 2 to 4 days; format: organism-based; design: route oral; details: in vivo
Procedure, shortened: (§6)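 Heart rate in SHR was counted from tail-cuff pressure pulses after 1 h acclimation. Rats (4–6 per drug) were gavaged daily for 2 or 4 days at 100 mg/kg (sometimes 200 mg/kg) in 3% cornstarch, 5% PEG-400 and 1 drop Tween 80 per mL. Recordings were at 1, 2, 3 and 24 h after each dose.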

[15] = system: Squirrel monkey; test: Toxicity in normotensive squirrel monkey model assessed as change in heart rate at 100 mg/kg, po qd measured on day 2; format: organism-based, Saimiri sciureus; design: dose 100 mg/kg, route oral; details: in vivo; procedure, shortened: as §3
[16] = system: Squirrel monkey; test: Antihypertensive activity in normotensive squirrel monkey model assessed as decrease in systolic blood pressure at 100 mg/kg, po qd measured on day 1 by sphygmomanometry; format: functional, Saimiri sciureus, Artery; procedure, shortened: as §5
[17] = system: Canis familiaris; test: Toxicity in unanesthetized renal hypertensive Mongrel dog model assessed as change in heart rate at 100 mg/kg, po qd measured on day 2; format: organism-based, Canis lupus familiaris; design: dose 100 mg/kg, route oral; details: in vivo; procedure, shortened: as §4
[18] = system: Canis familiaris; test: Antihypertensive activity in unanesthetized renal hypertensive Mongrel dog model assessed as change in mean blood pressure at 100 mg/kg, po qd measured on day 2; format: functional, Canis lupus familiaris; procedure, shortened: as §2
[19] = system: Rattus norvegicus; test: Toxicity in spontaneous hypertensive rat model assessed as effect on heart rate at 100 mg/kg, po administered for 2 to 4 days; format: organism-based; design: dose 100 mg/kg, route oral; details: in vivo; procedure, shortened: as §6
[20] = system: Squirrel monkey; test: Antihypertensive activity in normotensive squirrel monkey model assessed as decrease in systolic blood pressure at 30 mg/kg, po qd measured on day 1 by sphygmomanometry; format: functional, Saimiri sciureus, Artery
Procedure, shortened: (§7)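 Squirrel monkeys of either sex restrained in primate chairs, tails warmed by infrared lamp. Systolic pressure taken indirectly by tail-base occlusion cuff with pulse transducer; heart rate counted by hand from the pressure trace. Daily gavage of a suspension in 3% cornstarch, 5% PEG-400 and 1 drop Tween 80 per 10 mL. Read at 1.5, 3, 5 and 24 h; peak change per dose; paired t test.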

[21] = system: Canis familiaris; test: Toxicity in unanesthetized renal hypertensive Mongrel dog model assessed as change in heart rate at 60 mg/kg, po qd measured on day 2; format: organism-based, Canis lupus familiaris; design: dose 60 mg/kg, route oral; details: in vivo
Procedure, shortened: (§8)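 Conscious renal hypertensive dogs. Blood pressure recorded through a hypodermic needle and tubing to a pressure transducer; heart rate counted by hand. Solid drug given orally once daily in gelatin capsule. Pressures read at 1.5, 3, 6 and 24 h after each dose; maximum changes in pressure and heart rate over each daily session reported.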

[22] = system: Canis familiaris; test: Toxicity in unanesthetized renal hypertensive Mongrel dog model assessed as emesis at 60 mg/kg, po qd measured on day 1 to 4; format: organism-based, Canis lupus familiaris; design: dose 60 mg/kg, route oral; details: in vivo
[23] = system: Canis familiaris; test: Antihypertensive activity in unanesthetized renal hypertensive Mongrel dog model assessed as change in mean blood pressure at 60 mg/kg, po qd measured on day 3; format: functional, Canis lupus familiaris; procedure, shortened: as §8
[24] = system: Canis familiaris; test: Toxicity in unanesthetized renal hypertensive Mongrel dog model assessed as change in heart rate at 60 mg/kg, po qd measured on day 3; format: organism-based, Canis lupus familiaris; design: dose 60 mg/kg, route oral; details: in vivo; procedure, shortened: as §8
[25] = system: Squirrel monkey; test: Toxicity in normotensive squirrel monkey model assessed as change in heart rate at 30 mg/kg, po qd measured on day 1; format: organism-based, Saimiri sciureus; design: dose 30 mg/kg, route oral; details: in vivo; procedure, shortened: as §7
[26] = system: Canis familiaris; test: Antihypertensive activity in unanesthetized renal hypertensive Mongrel dog model assessed as change in mean blood pressure at 60 mg/kg, po qd measured on day 1; format: functional, Canis lupus familiaris; procedure, shortened: as §8
[27] = system: Canis familiaris; test: Toxicity in unanesthetized renal hypertensive Mongrel dog model assessed as change in heart rate at 60 mg/kg, po qd measured on day 1; format: organism-based, Canis lupus familiaris; design: dose 60 mg/kg, route oral; details: in vivo; procedure, shortened: as §8
[28] = system: Squirrel monkey; test: Toxicity in normotensive squirrel monkey model assessed as emesis at 30 mg/kg, po qd measured on day 1; format: organism-based, Saimiri sciureus; design: dose 30 mg/kg, route oral; details: in vivo
[29] = system: Squirrel monkey; test: Toxicity in normotensive squirrel monkey model assessed as emesis at 100 mg/kg, po qd measured on day 2; format: organism-based, Saimiri sciureus; design: dose 100 mg/kg, route oral; details: in vivo
[30] = system: Canis familiaris; test: Antihypertensive activity in unanesthetized renal hypertensive Mongrel dog model assessed as change in mean blood pressure at 60 mg/kg, po qd measured on day 2; format: functional, Canis lupus familiaris; procedure, shortened: as §8

`O=C([O-])c1ccc([S+]([O-])Cc2ccc(Cl)cc2Cl)cn1.[Na+]` (stereo not drawn) showed an Activity [1] greater than 20 mmHg.

In the case of `O=C([O-])c1ccc(SCc2ccc(F)cc2)cn1.[Na+]`, the Activity [1] was greater than 20 mmHg.

With `O=C(O)c1ccc(SCc2cccc(F)c2)cn1` the Activity [1] was greater than 20 mmHg.

`O=C(O)c1ccc(SCCCCl)cn1` gave an Activity [1] greater than 20 mmHg.

With `O=C(O)c1ccc(Sc2cccc(Cl)c2)cn1` the Activity [1] was greater than 20 mmHg.

Compound `COc1ccc(CSc2ccc(C(=O)[O-])nc2)cc1.[Na+]` has an Activity [1] of less than 20 mmHg.

Work on `O=C([O-])c1ccc(SCc2cccc(Br)c2)cn1.[Na+]` yielded an Activity [1] greater than 60 mmHg.

For `O=C([O-])c1ccc(Sc2ccc(Cl)cc2)cn1.[Na+]`, the Activity [2] was “Toxic” and the Activity [3] was less than 20 mmHg.

Compound `O=C(O)c1ccc([S+]([O-])Cc2cccc(C(F)(F)F)c2)cn1` (stereo not drawn) has an Activity [4] of -7 mmHg, an Activity [5] of -73 bpm and an Activity [6] of -43 bpm. The Activity [7] was “Non-toxic”, the Activity [8] was 10 bpm and the Activity [9] was -29 mmHg. It also gave an Activity [10] of -19 mmHg, an Activity [11] of -33 bpm and an Activity [12] of -19 mmHg. The Activity [1] was greater than 40 mmHg, the Activity [13] was greater than 60 mmHg and the Activity [14] was “Toxic”. For the same compound, the Activity [15] was -83 bpm, the Activity [16] was -30 mmHg and the Activity [17] was 2 bpm. It also gave an Activity [18] of -10 mmHg.

With `O=C(O)c1ccc(SCCCc2ccccc2)cn1` the Activity [1] was greater than 20 mmHg.

In the case of `Cc1cccc(CSc2ccc(C(=O)O)nc2)c1`, the Activity [1] was less than 20 mmHg.

In the case of `CCCCSc1ccc(C(=O)O)nc1`, the Activity [19] was “Non-toxic” and the Activity [1] was greater than 20 mmHg.

`CCCCc1ccc(C(=O)O)nc1` [FUSARIC ACID] was tested, and the Activity [20] was -28 mmHg, the Activity [21] was 35 bpm and the Activity [22] was “Toxic”. For the same compound, the Activity [23] was -30 mmHg, the Activity [24] was 33 bpm and the Activity [25] was -20 bpm. The Activity [9] was -53 mmHg, the Activity [26] was -50 mmHg and the Activity [1] was greater than 60 mmHg. The Activity [15] was 10 bpm, the Activity [27] was 32 bpm and the Activity [28] was “Non-toxic”. For the same compound, the Activity [29] was “Non-toxic” and the Activity [30] was -45 mmHg.

In the case of `O=C([O-])c1ccc(SCc2ccc(Cl)c(Cl)c2)cn1.[Na+]`, the Activity [1] was less than 20 mmHg.

`O=C(O)c1ccc(SCc2cccc(Cl)c2)cn1` gave an Activity [1] greater than 40 mmHg.

`O=C(O)c1ccc([S+]([O-])c2ccc(Cl)cc2)cn1` (stereo not drawn) was tested, and the Activity [1] was less than 20 mmHg.

Work on `CC(Sc1ccc(C(=O)O)nc1)c1cccc(C(F)(F)F)c1` (stereo not drawn) yielded an Activity [1] greater than 40 mmHg.

For `N#Cc1cccc(CSc2ccc(C(=O)[O-])nc2)c1.[Na+]`, the Activity [1] was greater than 20 mmHg.
